Data set [1] deals with T1, P-glycoprotein (ABCB1) (Homo sapiens, UniProt P08183). Nature of the data set: Inhibition of P-glycoprotein-mediated multidrug resistance in adriamycin-resistant human A2780 cells assessed as calcein accumulation at 0.25 ug/ml after 15 mins relative to control. The data set is classed as cell-based. The conditions noted are these: probe calcein, values are per cent of control.

Data set [2] concerns the target T1, P-glycoprotein (ABCB1). As to the kind of experiment: Inhibition of P-glycoprotein-mediated multidrug resistance in adriamycin-resistant human A2780 cells assessed as calcein accumulation at 2.5 ug/ml after 15 mins relative to control. The data set is classed as cell-based. Conditions: probe calcein, values are per cent of control.
The test system of data set [3] is A549. Nature of the data set: Antiinflammatory activity against human A549 cells assessed as inhibition of TNF-alpha-induced ICAM1 expression. The data set is classed as functional, cell-based. Put shortly: (§1)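 A549 cells, 2 × 10^4/well seeded the day before, preincubated 1 h ± test compounds, then stimulated with IL-1α (1 ng/mL) or TNF-α (10 ng/mL) for 6 h. Fixed in 1% paraformaldehyde, mouse anti-human ICAM-1 then peroxidase anti-mouse IgG; o-phenylenediamine/H2O2 substrate, pH 5.3, 20 min 37 °C, A415. Expression as % of stimulated minus unstimulated absorbance.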

Data set [4] has as its target T1, P-glycoprotein (ABCB1). Nature of the data set: Inhibition of P-glycoprotein-mediated multidrug resistance in adriamycin-resistant human A2780 cells assessed as calcein accumulation at 0.25 ug/ml after 15 mins relative to verapamil. Conditions: probe calcein. The data set is classed as cell-based.
Data set [5] deals with T1, P-glycoprotein (ABCB1). As to the kind of experiment: Inhibition of P-glycoprotein-mediated multidrug resistance in adriamycin-resistant human A2780 cells assessed as calcein accumulation at 25 ug/ml after 15 mins relative to verapamil. The data set is classed as cell-based. Conditions: probe calcein.
Data set [6] concerns the target T1, P-glycoprotein (ABCB1). As to the kind of experiment: Inhibition of P-glycoprotein-mediated multidrug resistance in adriamycin-resistant human A2780 cells assessed as calcein accumulation at 25 ug/ml after 15 mins relative to control. Conditions: probe calcein, values are per cent of control. The data set is classed as cell-based.
The test system of data set [7] is A549. Nature of the data set: Antiinflammatory activity against human A549 cells assessed as inhibition of IL-1-alpha-induced ICAM1 expression. The data set is classed as functional, cell-based. The gist of the method: as §1
Data set [8] concerns the target T1, P-glycoprotein (ABCB1). As to the kind of experiment: Inhibition of P-glycoprotein-mediated multidrug resistance in adriamycin-resistant human A2780 cells assessed as calcein accumulation at 2.5 ug/ml after 15 mins relative to verapamil. The data set is classed as cell-based. Conditions: probe calcein.
Data set [9] concerns A549. As to the kind of experiment: Cytotoxicity against human A549 cells after 24 hrs by MTT assay. The data set is classed as functional, cell-based. The gist of the method: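 A549 cells, 2 × 10^4/well seeded the day before, exposed to test compounds 24 h; MTT 500 µg/mL pulsed for the final 4 h, formazan dissolved in 10% SDS overnight, A595. Viability as (sample − background)/(control − background) × 100.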
On the technique in general: Tetrazolium dyes change colour on reduction, which living cells bring about.

Another data set concerns WI-38 VA13. As to the kind of experiment: Cytotoxicity against human VA13 cells after 48 hrs by WST8 assay. The data set is classed as functional, cell-based. The conditions noted are these: WI-38 VA13, 48 h. The gist of the method:
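VA-13 cells grown in RITC 80-7 with 10% FBS; ca. 5000 cells/well preincubated 24 h at 37 °C, 5% CO2, then compounds in DMSO added for 48 h. WST-8 added, formazan read at 450 nm; IC50 taken as 50% growth inhibition from viability-versus-concentration plot.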

The subject of the next data set is HepG2. As to the kind of experiment: Cytotoxicity against human HepG2 cells after 48 hrs by WST8 assay. Conditions: HepG2, 48 h. The data set is classed as functional, cell-based. Put shortly:
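About 5000 cells per well, preincubated 24 h at 37 °C in 5% CO2. Cells kept in D-MEM with 10% FBS and 80 µg/mL kanamycin. Samples were added in DMSO and incubated a further 48 h. WST-8 formazan was read at 450 nm, viability was plotted against concentration, and IC50 was taken as the concentration giving 50% growth inhibition.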

Converted amounts (≈) assume the structure as drawn.

T1 sequence (P08183 whole entry): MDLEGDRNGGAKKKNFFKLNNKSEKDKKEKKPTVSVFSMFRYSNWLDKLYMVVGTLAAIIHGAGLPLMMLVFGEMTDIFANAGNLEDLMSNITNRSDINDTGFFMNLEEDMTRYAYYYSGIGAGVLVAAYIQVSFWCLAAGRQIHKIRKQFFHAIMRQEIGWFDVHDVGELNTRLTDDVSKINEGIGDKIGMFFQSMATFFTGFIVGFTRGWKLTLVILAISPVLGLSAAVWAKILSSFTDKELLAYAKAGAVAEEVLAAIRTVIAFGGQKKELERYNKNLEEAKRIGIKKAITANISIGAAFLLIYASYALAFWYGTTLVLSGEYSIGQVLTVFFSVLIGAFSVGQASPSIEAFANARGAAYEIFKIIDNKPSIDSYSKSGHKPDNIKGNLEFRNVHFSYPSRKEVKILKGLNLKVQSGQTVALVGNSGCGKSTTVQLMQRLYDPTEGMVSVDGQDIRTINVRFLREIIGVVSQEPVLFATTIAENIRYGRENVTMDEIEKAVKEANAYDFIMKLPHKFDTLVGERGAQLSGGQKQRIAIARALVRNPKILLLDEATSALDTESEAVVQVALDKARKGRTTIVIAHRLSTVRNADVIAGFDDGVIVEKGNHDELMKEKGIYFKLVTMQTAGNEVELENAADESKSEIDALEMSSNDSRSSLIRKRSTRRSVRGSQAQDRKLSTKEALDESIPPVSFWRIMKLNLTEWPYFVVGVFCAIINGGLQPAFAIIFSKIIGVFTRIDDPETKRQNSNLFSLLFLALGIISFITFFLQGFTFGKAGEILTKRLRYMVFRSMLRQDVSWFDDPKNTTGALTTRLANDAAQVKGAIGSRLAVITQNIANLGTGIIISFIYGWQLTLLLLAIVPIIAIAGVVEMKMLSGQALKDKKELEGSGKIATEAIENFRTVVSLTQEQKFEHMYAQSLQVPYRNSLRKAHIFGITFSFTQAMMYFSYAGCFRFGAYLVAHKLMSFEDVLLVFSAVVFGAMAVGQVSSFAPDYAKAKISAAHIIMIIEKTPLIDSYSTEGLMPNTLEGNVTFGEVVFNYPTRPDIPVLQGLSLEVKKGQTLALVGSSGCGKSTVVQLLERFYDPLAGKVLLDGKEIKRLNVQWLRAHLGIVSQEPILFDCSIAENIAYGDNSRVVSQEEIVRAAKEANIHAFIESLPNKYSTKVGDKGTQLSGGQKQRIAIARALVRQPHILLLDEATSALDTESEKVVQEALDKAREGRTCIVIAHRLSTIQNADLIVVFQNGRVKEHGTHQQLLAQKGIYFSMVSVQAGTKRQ

Take `COc1cc([C@@H]2O[C@H](c3cc(OC)c4c(c3)OCO4)[C@@H](COC(C)=O)[C@@H]2COC(C)=O)cc(OC)c1O`: the response, % of control at 0.25 h, 0.25 ug/ml on P-glycoprotein (ABCB1) [1] was 88%. In addition, the response, % of control at 0.25 h, 2.5 ug/ml at P-glycoprotein (ABCB1) [2] is 95%. In addition, the figures for the IC50 in the data set on A549 [3], in the data set on A549 [7] and with WI-38 VA13 were 38.6 µM, 84.4 µM and 47.4 µg/mL (≈ 91.4 µM), respectively. Moreover, the inhibition – broadly, the drop in the measured response relative to a control, in per cent – at 0.25 h, 0.25 ug/ml at P-glycoprotein (ABCB1) [4] is 100%. Moreover, the inhibition at 0.25 h, 25 ug/ml at P-glycoprotein (ABCB1) [5] is 78%. Besides, the response, % of control at 0.25 h, 25 ug/ml on P-glycoprotein (ABCB1) [6] is 101%. For the same compound, the inhibition at 0.25 h, 2.5 ug/ml on P-glycoprotein (ABCB1) [8] is 99%. For the same compound, the Activity entry in the data set with A549 [9] is “Not toxic”.
With `COc1cc([C@H]2O[C@@H](c3cc(OC)c4c(c3)OCO4)[C@@H](COC(C)=O)[C@@H]2CO)cc2c1OCO2`, the response, % of control at 0.25 h, 0.25 ug/ml at P-glycoprotein (ABCB1) [1] is 76%. Also, the response, % of control at 0.25 h, 2.5 ug/ml on P-glycoprotein (ABCB1) [2] is 85%. In addition, the inhibition at 0.25 h, 0.25 ug/ml at P-glycoprotein (ABCB1) [4] is 86%. The inhibition at 0.25 h, 25 ug/ml on P-glycoprotein (ABCB1) [5] was 72%. In addition, the response, % of control at 0.25 h, 25 ug/ml on P-glycoprotein (ABCB1) [6] was 94%. The inhibition at 0.25 h, 2.5 ug/ml on P-glycoprotein (ABCB1) [8] was 89%.
Turning to `COc1cc([C@@H]2O[C@H](c3cc(OC)c4c(c3)OCO4)[C@@H](COC(C)=O)[C@@H]2CO)cc(OC)c1OC`, the response, % of control at 0.25 h, 0.25 ug/ml on P-glycoprotein (ABCB1) [1] is 97%. Moreover, the response, % of control at 0.25 h, 2.5 ug/ml on P-glycoprotein (ABCB1) [2] was 105%. For the same compound, the values for the IC50 with A549 [3] and in the data set with A549 [7] were 105 µM and 189 µM, respectively. In addition, the inhibition at 0.25 h, 0.25 ug/ml at P-glycoprotein (ABCB1) [4] was 110%. On P-glycoprotein (ABCB1) [5], the inhibition at 0.25 h, 25 ug/ml was 107%. Further, the response, % of control at 0.25 h, 25 ug/ml on P-glycoprotein (ABCB1) [6] was 138%. Besides, the inhibition at 0.25 h, 2.5 ug/ml on P-glycoprotein (ABCB1) [8] is 110%. The Activity entry in the data set with A549 [9] is “Not toxic”.
With `CC(C)[C@@H](C)/C=C/[C@@H](C)[C@H]1CC[C@H]2[C@@]3(O)C=C[C@@]4(O)C[C@@H](O)CC[C@]4(C)[C@H]3CC[C@]12C`, the response, % of control at 0.25 h, 0.25 ug/ml on P-glycoprotein (ABCB1) [1] was 97%. In addition, the response, % of control at 0.25 h, 2.5 ug/ml on P-glycoprotein (ABCB1) [2] is 106%. Moreover, the inhibition at 0.25 h, 0.25 ug/ml at P-glycoprotein (ABCB1) [4] was 109%. Also, the inhibition at 0.25 h, 25 ug/ml on P-glycoprotein (ABCB1) [5] is 73%. The response, % of control at 0.25 h, 25 ug/ml at P-glycoprotein (ABCB1) [6] was 95%. On P-glycoprotein (ABCB1) [8], the inhibition at 0.25 h, 2.5 ug/ml is 111%. For the same compound, the IC50 (in general, the midpoint of a concentration-inhibition curve) with WI-38 VA13 was 48.1 µg/mL (≈ 112 µM); with HepG2, 47.9 µg/mL (≈ 111 µM).
Regarding `COc1ccc(-c2cc(=O)c3c(O)cc(OC)cc3o2)cc1` [APIGENIN DIMETHYLETHER], the IC50 with WI-38 VA13 is 38.9 µg/mL (≈ 130 µM).
On the same count and under the same terms, as for `COc1cc([C@H]2O[C@H](c3cc(OC)c4c(c3)OCO4)[C@@H](COC(C)=O)[C@@H]2CO)cc2c1OCO2`, the figure is 36.2 µg/mL (≈ 76.3 µM).
Same read-out and setting: as for `O=C1CCCC(=O)C1C(=O)CCc1ccccc1`, the figure is 40.5 µg/mL (≈ 166 µM).

The record behind these values is ChEMBL document CHEMBL1158832, “Bioactive tetrahydrofuran lignans from Peperomia dindygulensis” (J Nat Prod, 2005).
